This is an account of results in ChEMBL document CHEMBL1121537, “Anticoccidial derivatives of 6-azauracil. 3. Synthesis, high activity, and short plasma half-life of 1-phenyl-6-azauracils containing sulfonamide substituents” (J Med Chem, 1980).

Structures are written as SMILES.

As a reminder, the half-life is how long it takes for the measured level to halve.

Tested on in one data set: not listed separately
The experiment in a line: Half life in plasma of young cockerels. The class given is ADME, organism-based, Gallus gallus. The conditions noted are these: male, chicken. In a few lines: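 Plasma half-life in young cockerels, about 10 days old, determined by a previously described method.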
Compound `Cc1cc(-n2ncc(=O)[nH]c2=O)cc(Cl)c1S(=O)(=O)N1CCOCC1` showed a half-life of 1 h.

`O=c1cnn(-c2ccc(S(=O)(=O)N3CCOCC3)c(Cl)c2)c(=O)[nH]1`: the half-life was 2.1 h.

Turning to `COc1c(Cl)cc(-n2ncc(=O)[nH]c2=O)cc1Cl`, the half-life is 2 h.

`O=c1cnn(-c2ccccc2)c(=O)[nH]1` had a half-life of 8 h.

In the next data set the test system is Eimeria tenella. The data set can be described thus: Minimum effective concentration required to prevent formation of detectable lesions in Eimeria tenella infected leghorn cockerels. Format: functional. To be noted: read-out: MEC. In a few lines: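 Leghorn cockerels infected with Eimeria tenella, screened by a modified version of a published screening method. The minimum effective concentration, in ppm, is the lowest level that prevents detectable lesions.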
In the case of `Cc1cc(-n2ncc(=O)[nH]c2=O)cc(Cl)c1S(=O)(=O)N1CCOCC1`, the minimal effective concentration was 10 µg/mL.

In the case of `Cc1cc(-n2ncc(=O)[nH]c2=O)cc(Cl)c1S(=O)(=O)N(C)C`, the minimal effective concentration amounted to 60 µg/mL.

Regarding `C=CCN(C)S(=O)(=O)c1ccc(-n2ncc(=O)[nH]c2=O)cc1Cl`, the minimal effective concentration was determined as 60 µg/mL.

As for `O=c1cnn(-c2ccc(S(=O)(=O)N3CCCC3)c(Cl)c2)c(=O)[nH]1`, the minimal effective concentration is 250 µg/mL.

`COCCN(CCOC)S(=O)(=O)c1c(C)cc(-n2ncc(=O)[nH]c2=O)cc1C`: the minimal effective concentration is 250 µg/mL.

`Cc1cc(-n2ncc(=O)[nH]c2=O)cc(C)c1S(=O)(=O)N(C)Cc1ccccc1`: the minimal effective concentration came to 60 µg/mL.

Take `O=c1cnn(-c2ccc(S(=O)(=O)N3CCOCC3)c(Cl)c2)c(=O)[nH]1`: the minimal effective concentration amounted to 30 µg/mL.

Turning to `CCCCN(CC#N)S(=O)(=O)c1ccc(-n2ncc(=O)[nH]c2=O)cc1Cl`, the minimal effective concentration was above 120 µg/mL.

For `O=c1cnn(-c2ccc(S(=O)(=O)NCc3ccccc3Cl)c(Cl)c2)c(=O)[nH]1`, the minimal effective concentration is above 250 µg/mL.

As to `Cc1cc(-n2ncc(=O)[nH]c2=O)ccc1S(=O)(=O)N(C)C1CCCC1`, the minimal effective concentration was above 120 µg/mL.

In the case of `C=CCN(C)S(=O)(=O)c1ccc(-n2ncc(=O)[nH]c2=O)cc1C`, the minimal effective concentration was determined as 120 µg/mL.

As to `COc1c(Cl)cc(-n2ncc(=O)[nH]c2=O)cc1Cl`, the minimal effective concentration is 250 µg/mL.

For `CCOC(CN(CC(OCC)OCC)S(=O)(=O)c1ccc(-n2ncc(=O)[nH]c2=O)cc1Cl)OCC`, the minimal effective concentration came to 250 µg/mL.

Regarding `CN(CCO)S(=O)(=O)c1ccc(-n2ncc(=O)[nH]c2=O)cc1Cl`, the minimal effective concentration is above 120 µg/mL.

For `Cc1ccc(NS(=O)(=O)c2ccc(-n3ncc(=O)[nH]c3=O)cc2Cl)cc1Cl`, the minimal effective concentration was above 250 µg/mL.

Regarding `O=c1cnn(-c2cc(Br)c(S(=O)(=O)N3CCOCC3)c(Br)c2)c(=O)[nH]1`, the minimal effective concentration is above 30 µg/mL.

Turning to `O=c1cnn(-c2ccccc2)c(=O)[nH]1`, the minimal effective concentration was found to be 500 µg/mL.

For the compound `O=c1cnn(-c2ccc(S(=O)(=O)NC3CCCCC3)c(Cl)c2)c(=O)[nH]1`, the minimal effective concentration was above 500 µg/mL.

`COc1ccc(NS(=O)(=O)c2c(C)cc(-n3ncc(=O)[nH]c3=O)cc2C)cc1`: the minimal effective concentration is above 250 µg/mL.

With `CCOC(=O)N1CCN(S(=O)(=O)c2ccc(-n3ncc(=O)[nH]c3=O)cc2Cl)CC1`, the minimal effective concentration is above 250 µg/mL.

For the compound `NS(=O)(=O)c1ccc(NS(=O)(=O)c2ccc(-n3ncc(=O)[nH]c3=O)cc2)cc1`, the minimal effective concentration is 500 µg/mL.

As for `CN(C1CCCC1)S(=O)(=O)c1ccc(-n2ncc(=O)[nH]c2=O)cc1Cl`, the minimal effective concentration is above 120 µg/mL.

On to `Cc1cc(-n2ncc(=O)[nH]c2=O)ccc1S(=O)(=O)N1CCN(C=O)CC1`, for which the minimal effective concentration stood at 500 µg/mL.

With `CN(Cc1ccc(Cl)cc1)S(=O)(=O)c1ccc(-n2ncc(=O)[nH]c2=O)cc1Cl`, the minimal effective concentration was determined as 500 µg/mL.

Turning to `Cc1cc(-n2ncc(=O)[nH]c2=O)cc(C)c1S(=O)(=O)Cl`, the minimal effective concentration worked out at 250 µg/mL.

Consider `O=c1cnn(-c2ccc(S(=O)(=O)N3CCC(O)CC3)c(Cl)c2)c(=O)[nH]1`, for which the minimal effective concentration is above 250 µg/mL.

Consider `O=c1cnn(-c2ccc(S(=O)(=O)N3CCCCC3)cc2)c(=O)[nH]1`, for which the minimal effective concentration worked out at 250 µg/mL.

Turning to `Cc1cc(-n2ncc(=O)[nH]c2=O)cc(C)c1S(=O)(=O)N1CCCC1`, the minimal effective concentration was determined as 60 µg/mL.

For the compound `O=c1cnn(-c2cc(Cl)c(Cl)c(Cl)c2)c(=O)[nH]1`, the minimal effective concentration was determined as 4 µg/mL.

As for `O=c1cnn(-c2ccc(S(=O)(=O)NC3CCCCCCC3)c(Cl)c2)c(=O)[nH]1`, the minimal effective concentration was above 250 µg/mL.

Take `O=C1CCN(S(=O)(=O)c2ccc(-n3ncc(=O)[nH]c3=O)cc2Cl)CC1`: the minimal effective concentration was above 250 µg/mL.

`NS(=O)(=O)c1ccc(-n2ncc(=O)[nH]c2=O)cc1Cl`: the minimal effective concentration was above 120 µg/mL.

As for `C=CCN(CC=C)S(=O)(=O)c1ccc(-n2ncc(=O)[nH]c2=O)cc1Cl`, the minimal effective concentration amounted to 250 µg/mL.

`O=c1cnn(-c2ccc(S(=O)(=O)N3CCCCC3)c(Cl)c2)c(=O)[nH]1`: the minimal effective concentration stood at 250 µg/mL.

With `O=c1cnn(-c2ccc(S(=O)(=O)N3CCC(Cc4ccccc4)CC3)c(Cl)c2)c(=O)[nH]1`, the minimal effective concentration was above 250 µg/mL.

With `O=c1cnn(-c2ccc(S(=O)(=O)N3CCSC3)c(Cl)c2)c(=O)[nH]1`, the minimal effective concentration was above 120 µg/mL.

In the case of `O=c1cnn(-c2ccc(S(=O)(=O)N3CCOCC3)cc2)c(=O)[nH]1`, the minimal effective concentration was above 250 µg/mL.

For the compound `O=c1cnn(-c2ccc(S(=O)(=O)Cl)cc2)c(=O)[nH]1`, the minimal effective concentration is above 250 µg/mL.

Consider `Cc1cc(Cl)cc(NS(=O)(=O)c2ccc(-n3ncc(=O)[nH]c3=O)cc2Cl)c1`, for which the minimal effective concentration was above 250 µg/mL.

On to `Cc1cc(-n2ncc(=O)[nH]c2=O)cc(Cl)c1S(=O)(=O)N1CCSCC1`, for which the minimal effective concentration worked out at 120 µg/mL.

Turning to `CCN(C)S(=O)(=O)c1ccc(-n2ncc(=O)[nH]c2=O)cc1Cl`, the minimal effective concentration came to 120 µg/mL.

As to `CCN(CC)S(=O)(=O)c1c(C)cc(-n2ncc(=O)[nH]c2=O)cc1Cl`, the minimal effective concentration worked out at 250 µg/mL.

Regarding `CN(c1ccccc1)S(=O)(=O)c1ccc(-n2ncc(=O)[nH]c2=O)cc1Cl`, the minimal effective concentration is above 250 µg/mL.

In the case of `CCCN(CCC)S(=O)(=O)c1ccc(-n2ncc(=O)[nH]c2=O)cc1Cl`, the minimal effective concentration is above 250 µg/mL.

`O=c1cnn(-c2ccc(S(=O)(=O)N(Cc3ccccc3)Cc3ccccc3)c(Cl)c2)c(=O)[nH]1`: the minimal effective concentration is above 250 µg/mL.

In the case of `CN(C)S(=O)(=O)c1ccc(-n2ncc(=O)[nH]c2=O)cc1Cl`, the minimal effective concentration is 250 µg/mL.

Take `CCCN(C)S(=O)(=O)c1ccc(-n2ncc(=O)[nH]c2=O)cc1Cl`: the minimal effective concentration turned out to be 250 µg/mL.

With `CCCN(C)S(=O)(=O)c1c(C)cc(-n2ncc(=O)[nH]c2=O)cc1C`, the minimal effective concentration was 120 µg/mL.

As to `CCN(C(C)C)S(=O)(=O)c1ccc(-n2ncc(=O)[nH]c2=O)cc1C`, the minimal effective concentration turned out to be 500 µg/mL.

`O=c1cnn(-c2ccc(S(=O)(=O)Nc3c(F)c(F)c(F)c(F)c3F)c(Cl)c2)c(=O)[nH]1`: the minimal effective concentration was above 60 µg/mL.

Regarding `Cc1cc(-n2ncc(=O)[nH]c2=O)cc(C)c1S(=O)(=O)N(C)C`, the minimal effective concentration worked out at 60 µg/mL.

Consider `O=c1cnn(-c2cccc(Cl)c2)c(=O)[nH]1`, for which the minimal effective concentration was found to be 120 µg/mL.

With `O=c1cnn(-c2ccc(S(=O)(=O)Nc3cccc(Cl)c3)c(Cl)c2)c(=O)[nH]1`, the minimal effective concentration is above 500 µg/mL.

For `CC(C)(C)CC(C)(C)NS(=O)(=O)c1ccc(-n2ncc(=O)[nH]c2=O)cc1`, the minimal effective concentration was above 120 µg/mL.

On to `O=c1cnn(-c2ccc(S(=O)(=O)N3CCSCC3)c(Cl)c2)c(=O)[nH]1`, for which the minimal effective concentration turned out to be 60 µg/mL.

For another data set, the system named is Gallus gallus. The experiment in a line: Plasma level measured 3h after oral administration of 4-5 mg/kg body weight in young cockerels.
Conditions: not given
The class given is functional, organism-based. Put shortly:
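Young cockerels, about 10 days old, given 4-5 mg/kg body weight orally; drug level in plasma measured 3 h after dosing, in mcg/mL.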
In turn, `Cc1cc(-n2ncc(=O)[nH]c2=O)cc(Cl)c1S(=O)(=O)N1CCOCC1` gave a Plasma level of 0.38 µg/mL.

For the compound `O=c1cnn(-c2ccc(S(=O)(=O)N3CCOCC3)c(Cl)c2)c(=O)[nH]1`, the Plasma level is 1.9 µg/mL.

A further data set relates to Eimeria tenella. The experiment in a line: The compound was evaluated for the variations in the vulnerability to Eimeria tenella. The class given is functional. The conditions noted are these: read-out: MEC.
Take `Cc1cc(-n2ncc(=O)[nH]c2=O)cc(Cl)c1S(=O)(=O)N1CCOCC1`: the minimal effective concentration amounted to 10 µg/mL.

On to `O=c1cnn(-c2ccc(S(=O)(=O)N3CCOCC3)c(Cl)c2)c(=O)[nH]1`, for which the minimal effective concentration worked out at 30 µg/mL.

For the next data set, the system named is Eimeria acervulina. The data set can be described thus: The compound was evaluated for the variations in the vulnerability to Eimeria acervulina. The class given is functional. The conditions noted are these: read-out: MEC.
Regarding `Cc1cc(-n2ncc(=O)[nH]c2=O)cc(Cl)c1S(=O)(=O)N1CCOCC1`, the minimal effective concentration was determined as 60 µg/mL.

Turning to `O=c1cnn(-c2ccc(S(=O)(=O)N3CCOCC3)c(Cl)c2)c(=O)[nH]1`, the minimal effective concentration is 120 µg/mL.
